Data taken from ChEMBL document CHEMBL1141414, “Inhibitors of bacterial cystathionine beta-lyase: leads for new antimicrobial agents and probes of enzyme structure and function” (J Med Chem, 2007).
In brackets after ≈: the same amount, converted by molar mass.

System: Candida albicans
Assay: Antifungal activity against Candida albicans ATCC 90028
Type: functional

| MIC | Compound |
| --- | --- |
| > 128 µg/mL | Cc1ccc2nc(-c3ccc(NC(=O)Nc4ccc(Cl)cc4)cc3)sc2c1 |
| 16 µg/mL (≈ 56.1 µM) | Cc1ccccc1NC(=O)C(C(F)(F)F)C(F)(F)F |
| > 128 µg/mL | Cc1ccc2nc(-c3ccc(NC(=O)c4ccc(Cl)cc4)cc3)sc2c1 |
| 128 µg/mL (≈ 537 µM) | NNC(=O)CNC(=O)c1ccccc1[N+](=O)[O-] |
| > 128 µg/mL | NNC(=O)CNC(=O)c1ccccc1C(F)(F)F |
| > 128 µg/mL | NNC(=O)CNC(=O)c1cccc(C(F)(F)F)c1 |
| > 128 µg/mL | NNC(=O)CNC(=O)c1ccc(C(F)(F)F)cc1 |
| > 128 µg/mL | NNC(=O)CNC(=O)c1ccc([N+](=O)[O-])cc1 |
| > 128 µg/mL | NNC(=O)CNC(=O)c1cc([N+](=O)[O-])cc([N+](=O)[O-])c1 |
| > 128 µg/mL | O=C(OCc1ccccc1Br)c1cc([N+](=O)[O-])cc2c1-c1ccc([N+](=O)[O-])cc1/C2=N/O |
| 128 µg/mL (≈ 687 µM) | Cc1ccc(S(=O)(=O)NN)cc1 |
| > 128 µg/mL | NNS(=O)(=O)c1ccc(-c2ccccn2)s1 |
| > 128 µg/mL | COc1c(F)c(F)cc(C(=O)NCC(=O)NN)c1F |
| > 128 µg/mL | NNC(=O)CNC(=O)c1cc2ccccc2cc1N |
| > 128 µg/mL | NNC(=O)CNC(=O)c1cc(N)cc(N)c1 |
| > 128 µg/mL | O=C(CSc1nccc(-c2cccs2)n1)c1cc(-c2ccc(Cl)c(Cl)c2)no1 |
| > 128 µg/mL | COc1cccc(OC)c1C(=O)NCC(=O)NN |
| > 128 µg/mL | CC(=O)NCc1ccc(S(=O)(=O)NN)cc1 |

Target: T1, Cystathionine beta-lyase MetC (Escherichia coli K-12, UniProt P06721)
T1 sequence (P06721 whole entry): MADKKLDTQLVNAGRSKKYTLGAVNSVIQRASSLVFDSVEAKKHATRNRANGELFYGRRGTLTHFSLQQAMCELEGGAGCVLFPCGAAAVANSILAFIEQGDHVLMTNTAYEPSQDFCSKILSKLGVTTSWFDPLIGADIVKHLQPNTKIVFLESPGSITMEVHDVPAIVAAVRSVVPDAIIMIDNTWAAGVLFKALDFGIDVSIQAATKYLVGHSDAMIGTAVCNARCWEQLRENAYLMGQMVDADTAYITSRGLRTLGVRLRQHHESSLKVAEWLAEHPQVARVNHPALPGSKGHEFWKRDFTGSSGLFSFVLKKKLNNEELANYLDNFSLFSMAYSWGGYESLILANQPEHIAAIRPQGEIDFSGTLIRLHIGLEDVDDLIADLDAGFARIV
Assay: Inhibition of Escherichia coli CBL
In short: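 Purified E. coli CBL (24 nM) in 50 mM TAPS pH 8.5 with 1 mM DTNB, preincubated 10 min at room temperature with inhibitor in DMSO (5% final). Reaction started with 100 µM cystathionine; homocysteine formation followed at 412 nm for 4 min, rate taken from 30-200 s slope. IC50 fitted as a four-parameter logistic from 12 concentrations, triplicate.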

| IC50 | Compound |
| --- | --- |
| 16 µM | Cc1ccc2nc(-c3ccc(NC(=O)Nc4ccc(Cl)cc4)cc3)sc2c1 |
| 0.28 µM | Cc1ccccc1NC(=O)C(C(F)(F)F)C(F)(F)F |
| 200 µM | Cc1ccc2nc(-c3ccc(NC(=O)c4ccc(Cl)cc4)cc3)sc2c1 |
| 4.5 µM | NNC(=O)CNC(=O)c1ccccc1[N+](=O)[O-] |
| 0.079 µM | NNC(=O)CNC(=O)c1ccccc1C(F)(F)F |
| 37 µM | NNC(=O)CNC(=O)c1cccc(C(F)(F)F)c1 |
| 15 µM | NNC(=O)CNC(=O)c1ccc(C(F)(F)F)cc1 |
| 6 µM | NNS(=O)(=O)c1cccc2c(N)cccc12 |
| 25 µM | NNC(=O)CNC(=O)c1ccc([N+](=O)[O-])cc1 |
| 5.9 µM | NNC(=O)CNC(=O)c1cc([N+](=O)[O-])cc([N+](=O)[O-])c1 |
| 0.53 µM | O=C(OCc1ccccc1Br)c1cc([N+](=O)[O-])cc2c1-c1ccc([N+](=O)[O-])cc1/C2=N/O |
| 2.2 µM | Cc1ccc(S(=O)(=O)NN)cc1 |
| 3.4 µM | NNS(=O)(=O)c1ccc(-c2ccccn2)s1 |
| 1.8 µM | NNS(=O)(=O)c1ccc(Cl)c(Cl)c1 |
| 0.65 µM | COc1c(F)c(F)cc(C(=O)NCC(=O)NN)c1F |
| 560 µM | NNC(=O)CNC(=O)c1cc2ccccc2cc1N |
| 82 µM | NNC(=O)CNC(=O)c1cc(N)cc(N)c1 |
| 2.7 µM | O=C(CSc1nccc(-c2cccs2)n1)c1cc(-c2ccc(Cl)c(Cl)c2)no1 |
| 60 µM | COc1cccc(OC)c1C(=O)NCC(=O)NN |
| 9 µM | N#CC(C#N)=C1c2cc(S(=O)(=O)Oc3ccccc3)cc([N+](=O)[O-])c2-c2c1cc(S(=O)(=O)Oc1ccccc1)cc2[N+](=O)[O-] |
| 34 µM | CC(=O)NCc1ccc(S(=O)(=O)NN)cc1 |
| 500 µM | NNC(=O)CNC(=O)Cc1cccc2ccccc12 |
| 6.9 µM | NNS(=O)(=O)c1ccc(Cl)s1 |

System: Escherichia coli
Assay: Antibacterial activity against Escherichia coli ATCC 25922 in absence of methionine
Type: functional

| MIC | Compound |
| --- | --- |
| > 128 µg/mL | Cc1ccc2nc(-c3ccc(NC(=O)Nc4ccc(Cl)cc4)cc3)sc2c1 |
| 32 µg/mL (≈ 112 µM) | Cc1ccccc1NC(=O)C(C(F)(F)F)C(F)(F)F |
| > 128 µg/mL | Cc1ccc2nc(-c3ccc(NC(=O)c4ccc(Cl)cc4)cc3)sc2c1 |
| 16 µg/mL (≈ 67.2 µM) | NNC(=O)CNC(=O)c1ccccc1[N+](=O)[O-] |
| > 128 µg/mL | NNC(=O)CNC(=O)c1ccccc1C(F)(F)F |
| > 128 µg/mL | NNC(=O)CNC(=O)c1cccc(C(F)(F)F)c1 |
| 128 µg/mL (≈ 490 µM) | NNC(=O)CNC(=O)c1ccc(C(F)(F)F)cc1 |
| 32 µg/mL (≈ 134 µM) | NNC(=O)CNC(=O)c1ccc([N+](=O)[O-])cc1 |
| 128 µg/mL (≈ 452 µM) | NNC(=O)CNC(=O)c1cc([N+](=O)[O-])cc([N+](=O)[O-])c1 |
| 64 µg/mL (≈ 128 µM) | O=C(OCc1ccccc1Br)c1cc([N+](=O)[O-])cc2c1-c1ccc([N+](=O)[O-])cc1/C2=N/O |
| 32 µg/mL (≈ 172 µM) | Cc1ccc(S(=O)(=O)NN)cc1 |
| 32 µg/mL (≈ 125 µM) | NNS(=O)(=O)c1ccc(-c2ccccn2)s1 |
| > 128 µg/mL | COc1c(F)c(F)cc(C(=O)NCC(=O)NN)c1F |
| > 128 µg/mL | NNC(=O)CNC(=O)c1cc2ccccc2cc1N |
| 128 µg/mL (≈ 573 µM) | NNC(=O)CNC(=O)c1cc(N)cc(N)c1 |
| > 128 µg/mL | O=C(CSc1nccc(-c2cccs2)n1)c1cc(-c2ccc(Cl)c(Cl)c2)no1 |
| > 128 µg/mL | COc1cccc(OC)c1C(=O)NCC(=O)NN |
| 64 µg/mL (≈ 263 µM) | CC(=O)NCc1ccc(S(=O)(=O)NN)cc1 |

System: Escherichia coli
Assay: Antibacterial activity against Escherichia coli ATCC 25922 in presence of methionine
Type: functional

| MIC | Compound |
| --- | --- |
| > 128 µg/mL | Cc1ccc2nc(-c3ccc(NC(=O)Nc4ccc(Cl)cc4)cc3)sc2c1 |
| 64 µg/mL | Cc1ccccc1NC(=O)C(C(F)(F)F)C(F)(F)F |
| > 128 µg/mL | Cc1ccc2nc(-c3ccc(NC(=O)c4ccc(Cl)cc4)cc3)sc2c1 |
| 16 µg/mL | NNC(=O)CNC(=O)c1ccccc1[N+](=O)[O-] |
| > 128 µg/mL | NNC(=O)CNC(=O)c1ccccc1C(F)(F)F |
| > 128 µg/mL | NNC(=O)CNC(=O)c1cccc(C(F)(F)F)c1 |
| 128 µg/mL | NNC(=O)CNC(=O)c1ccc(C(F)(F)F)cc1 |
| 64 µg/mL | NNC(=O)CNC(=O)c1ccc([N+](=O)[O-])cc1 |
| 128 µg/mL | NNC(=O)CNC(=O)c1cc([N+](=O)[O-])cc([N+](=O)[O-])c1 |
| 64 µg/mL | O=C(OCc1ccccc1Br)c1cc([N+](=O)[O-])cc2c1-c1ccc([N+](=O)[O-])cc1/C2=N/O |
| 64 µg/mL | Cc1ccc(S(=O)(=O)NN)cc1 |
| 32 µg/mL | NNS(=O)(=O)c1ccc(-c2ccccn2)s1 |
| > 128 µg/mL | COc1c(F)c(F)cc(C(=O)NCC(=O)NN)c1F |
| > 128 µg/mL | NNC(=O)CNC(=O)c1cc2ccccc2cc1N |
| 128 µg/mL | NNC(=O)CNC(=O)c1cc(N)cc(N)c1 |
| > 128 µg/mL | O=C(CSc1nccc(-c2cccs2)n1)c1cc(-c2ccc(Cl)c(Cl)c2)no1 |
| > 128 µg/mL | COc1cccc(OC)c1C(=O)NCC(=O)NN |
| 64 µg/mL | CC(=O)NCc1ccc(S(=O)(=O)NN)cc1 |
